Experimental data as given in ChEMBL document CHEMBL5357072, “Structural Modification of Noscapine via Photoredox/Nickel Dual Catalysis for the Discovery of S-Phase Arresting Agents” (ACS Med Chem Lett, 2024).

test system: NB-4; experiment: Antiproliferative activity against human NB4 cells assessed as inhibition of cell growth incubated for 48 hrs by CCK8 assay; format: functional, cell-based; details: NB-4, 48 h
Method in brief: (§1)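 CCK-8 growth-inhibition assay in the malignant haematological lines MOLM-13, NB4 and Jeko-1 and in normal PBMC. Cells were treated across a range of doses and IC50 taken as the half-maximal growth-inhibitory concentration. Data are mean ± SD of triplicate samples, and experiments were repeated at least three times.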

| SMILES | IC50 [µM] |
| --- | --- |
| COc1ccc2c(c1OC)C(=O)O[C@@H]2[C@H]1c2c(c(CC3CN(C(=O)OCc4ccccc4)C3)c3c(c2OC)OCO3)CCN1C | 10.7 |
| COc1ccc2c(c1OC)C(=O)O[C@@H]2[C@H]1c2c(c(CC3CN(C(C)=O)C3)c3c(c2OC)OCO3)CCN1C | > 20 |

test system: JeKo-1; experiment: Antiproliferative activity against human JeKo-1 cells assessed as inhibition of cell growth incubated for 48 hrs by CCK8 assay; format: functional, cell-based; details: JeKo-1, 48 h; method in brief: as §1

| SMILES | IC50 [µM] |
| --- | --- |
| COc1ccc2c(c1OC)C(=O)O[C@@H]2[C@H]1c2c(c(CC3CN(C(=O)OCc4ccccc4)C3)c3c(c2OC)OCO3)CCN1C | 5.11 |
| COc1ccc2c(c1OC)C(=O)O[C@@H]2[C@H]1c2c(c(CC3CN(C(C)=O)C3)c3c(c2OC)OCO3)CCN1C | > 20 |

test system: MOLM-13; experiment: Antiproliferative activity against human MOLM-13 cells assessed as inhibition of cell growth incubated for 48 hrs by CCK8 assay; format: functional, cell-based; details: MOLM-13, 48 h; method in brief: as §1

| SMILES | IC50 [µM] |
| --- | --- |
| COc1ccc2c(c1OC)C(=O)O[C@@H]2[C@H]1c2c(c(CC3CN(C(=O)OCc4ccccc4)C3)c3c(c2OC)OCO3)CCN1C | 4.37 |
| COc1ccc2c(c1OC)C(=O)O[C@@H]2[C@H]1c2c(c(CC3CN(C(C)=O)C3)c3c(c2OC)OCO3)CCN1C | > 20 |
